The structures appear in SMILES notation.

One data set is described as follows: Cytotoxicity against mouse Hepa-1c1c7 cells assessed as cell survival at 5 uM after 48 hrs by MTT assay. As to conditions: read-out: Activity. It is filed as cell-based. A digest of the protocol: (§1)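 MTT (0.5 mg/ml) added for 3 h at 37 °C, formazan dissolved in DMSO and read at 590 nm. Survival (%) = (A treated − A blank)/(A untreated − A blank) × 100.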
Turning to `COc1ccccc1/C=C1\Oc2cc(O)ccc2C1=O`, the viability at 48 h, 5 µM worked out at 95%.

As to `O=C1/C(=C/c2ccc(O)cc2)Oc2cc(O)ccc21`, the viability at 48 h, 5 µM came out at 100%.

Consider `O=C1Oc2ccc(O)cc2/C1=C/c1cccc(O)c1`, for which the viability at 48 h, 5 µM turned out to be 95%.

Consider `O=C1/C(=C/c2ccc(Cl)cc2)Oc2cc(O)cc(O)c21`, for which the viability at 48 h, 5 µM amounted to 93%.

With `O=C1/C(=C/c2cccc(Cl)c2)Oc2cc(O)cc(O)c21`, the viability at 48 h, 5 µM was 96%.

As for `O=C1/C(=C/c2cccc(O)c2)Oc2ccc(O)cc21`, the viability at 48 h, 5 µM stood at 98%.

In the case of `O=C1Oc2ccc(O)cc2/C1=C/c1ccc(F)cc1`, the viability at 48 h, 5 µM is 101%.

Consider `COc1cc(OC)c2c(c1)OC(Cc1ccccc1)C2=O` (stereo not given), for which the viability at 48 h, 5 µM was determined as 95%.

`COc1cccc(/C=C2\Oc3ccc(O)cc3C2=O)c1`: the viability at 48 h, 5 µM was 104%.

For `COc1cccc(/C=C2\Oc3cc(OC)cc(OC)c3C2=O)c1`, the viability at 48 h, 5 µM stood at 100%.

Consider `COc1cc(OC)c2c(c1)O/C(=C\c1ccc(C(F)(F)F)cc1)C2=O`, for which the viability at 48 h, 5 µM was determined as 90%.

With `COc1ccccc1/C=C1\C(=O)Oc2ccc(O)cc21`, the viability at 48 h, 5 µM is 92%.

With `O=C1/C(=C/c2ccccc2Cl)Oc2ccc(O)cc21`, the viability at 48 h, 5 µM is 98%.

Take `COc1ccccc1/C=C1\Oc2cc(O)cc(O)c2C1=O`: the viability at 48 h, 5 µM came to 103%.

For `COc1cc(OC)c2c(c1)O/C(=C\c1ccc(O)cc1)C2=O`, the viability at 48 h, 5 µM was determined as 94%.

Consider `Cc1ccc(/C=C2\Oc3cc(O)ccc3C2=O)cc1`, for which the viability at 48 h, 5 µM turned out to be 98%.

Regarding `O=C1/C(=C/c2ccccc2)Oc2cc(O)ccc21`, the viability at 48 h, 5 µM is 115%.

A further data set is described as follows: Induction of NQO1 activity in mouse Hepa-1c1c7 cells at 25 uM after 48 hrs relative to control.
Settings: not given
Take `COc1ccc(/C=C2\Oc3ccc(O)cc3C2=O)cc1`: the fold change (FC) came to 1.17.

For the molecule `O=C1/C(=C/c2ccc(Cl)cc2)Oc2ccc(O)cc21`, the fold change (FC) was determined as 1.18.

In the case of `N#Cc1ccc(/C=C2\Oc3ccc(O)cc3C2=O)cc1`, the fold change (FC) came out at 1.25.

Turning to `Cc1ccc(/C=C2\Oc3ccc(O)cc3C2=O)cc1`, the fold change (FC) amounted to 1.36.

For `COc1ccccc1/C=C1\Oc2cc(O)ccc2C1=O`, the fold change (FC) was 0.61.

Take `O=C1Oc2ccc(O)cc2/C1=C/c1cccc(O)c1`: the fold change (FC) is 1.83.

On to `O=C1/C(=C/c2ccc(Cl)cc2)Oc2cc(O)cc(O)c21`, for which the fold change (FC) came to 1.7.

With `O=C1/C(=C/c2cccc(Cl)c2)Oc2cc(O)cc(O)c21`, the fold change (FC) was 1.71.

As for `O=C1/C(=C/c2cccc(O)c2)Oc2ccc(O)cc21`, the fold change (FC) worked out at 1.66.

Take `O=C1Oc2ccc(O)cc2/C1=C/c1ccc(F)cc1`: the fold change (FC) turned out to be 1.23.

Take `O=C1/C(=C/c2ccc(O)cc2)Oc2ccc(O)cc21`: the fold change (FC) was determined as 0.94.

As to `COc1cccc(/C=C2\Oc3ccc(O)cc3C2=O)c1`, the fold change (FC) came to 1.18.

In the case of `COc1cccc(/C=C2\Oc3cc(OC)cc(OC)c3C2=O)c1`, the fold change (FC) amounted to 1.59.

In the case of `COc1cc(OC)c2c(c1)O/C(=C\c1ccc(C(F)(F)F)cc1)C2=O`, the fold change (FC) was determined as 0.83.

Regarding `COc1ccccc1/C=C1\C(=O)Oc2ccc(O)cc21`, the fold change (FC) turned out to be 1.44.

Regarding `O=C1/C(=C/c2ccccc2Cl)Oc2ccc(O)cc21`, the fold change (FC) is 1.71.

Turning to `COc1ccccc1/C=C1\Oc2cc(O)cc(O)c2C1=O`, the fold change (FC) amounted to 1.52.

Regarding `COc1cc(OC)c2c(c1)O/C(=C\c1ccc(O)cc1)C2=O`, the fold change (FC) came out at 1.29.

`Cc1ccc(/C=C2\Oc3cc(O)ccc3C2=O)cc1`: the fold change (FC) was determined as 0.9.

For `O=C1/C(=C/c2ccccc2)Oc2cc(O)ccc21`, the fold change (FC) was found to be 1.85.

Another data set is described as follows: Induction of NQO1 activity in mouse Hepa-1c1c7 cells at 5 uM after 48 hrs relative to control.
Settings: not given
For the molecule `COc1ccc(/C=C2\Oc3ccc(O)cc3C2=O)cc1`, the fold change (FC) worked out at 1.

For `O=C1/C(=C/c2ccccc2)Oc2ccc(O)cc21`, the fold change (FC) came out at 2.28.

On to `O=C1/C(=C/c2ccc(Cl)cc2)Oc2ccc(O)cc21`, for which the fold change (FC) was 1.32.

In the case of `N#Cc1ccc(/C=C2\Oc3ccc(O)cc3C2=O)cc1`, the fold change (FC) was found to be 1.3.

Consider `Cc1ccc(/C=C2\Oc3ccc(O)cc3C2=O)cc1`, for which the fold change (FC) turned out to be 1.14.

With `COc1ccccc1/C=C1\Oc2cc(O)ccc2C1=O`, the fold change (FC) amounted to 0.46.

As to `O=C1Oc2ccc(O)cc2/C1=C/c1cccc(O)c1`, the fold change (FC) worked out at 1.64.

For the molecule `O=C1/C(=C/c2ccc(Cl)cc2)Oc2cc(O)cc(O)c21`, the fold change (FC) was determined as 1.59.

As for `O=C1/C(=C/c2cccc(Cl)c2)Oc2cc(O)cc(O)c21`, the fold change (FC) is 1.45.

Consider `O=C1/C(=C/c2cccc(O)c2)Oc2ccc(O)cc21`, for which the fold change (FC) was 1.29.

On to `O=C1Oc2ccc(O)cc2/C1=C/c1ccc(F)cc1`, for which the fold change (FC) worked out at 1.2.

Take `O=C1/C(=C/c2ccc(O)cc2)Oc2ccc(O)cc21`: the fold change (FC) came to 1.22.

With `COc1cc(OC)c2c(c1)OC(Cc1ccccc1)C2=O` (stereo not given), the fold change (FC) worked out at 1.46.

Turning to `COc1cccc(/C=C2\Oc3ccc(O)cc3C2=O)c1`, the fold change (FC) came to 1.19.

Turning to `COc1cccc(/C=C2\Oc3cc(OC)cc(OC)c3C2=O)c1`, the fold change (FC) is 0.91.

Regarding `COc1cc(OC)c2c(c1)O/C(=C\c1ccc(C(F)(F)F)cc1)C2=O`, the fold change (FC) was determined as 1.08.

Take `COc1ccccc1/C=C1\C(=O)Oc2ccc(O)cc21`: the fold change (FC) stood at 1.01.

As to `O=C1/C(=C/c2ccccc2Cl)Oc2ccc(O)cc21`, the fold change (FC) turned out to be 1.33.

Regarding `COc1ccccc1/C=C1\Oc2cc(O)cc(O)c2C1=O`, the fold change (FC) is 1.48.

Turning to `COc1cc(OC)c2c(c1)O/C(=C\c1ccc(O)cc1)C2=O`, the fold change (FC) was determined as 1.18.

Turning to `Cc1ccc(/C=C2\Oc3cc(O)ccc3C2=O)cc1`, the fold change (FC) was 1.59.

In the case of `O=C1/C(=C/c2ccccc2)Oc2cc(O)ccc21`, the fold change (FC) stood at 1.14.

The next data set in a line: Cytotoxicity against mouse Hepa-1c1c7 cells assessed as cell survival at 25 uM after 48 hrs by MTT assay. It is filed as cell-based. Particulars: read-out: Activity. A digest of the protocol:
as §1
As for `COc1ccccc1/C=C1\Oc2cc(O)ccc2C1=O`, the viability at 48 h, 25 µM was determined as 96%.

In the case of `O=C1/C(=C/c2ccc(O)cc2)Oc2cc(O)ccc21`, the viability at 48 h, 25 µM stood at 98%.

`O=C1Oc2ccc(O)cc2/C1=C/c1cccc(O)c1`: the viability at 48 h, 25 µM was 87%.

In the case of `O=C1/C(=C/c2ccc(Cl)cc2)Oc2cc(O)cc(O)c21`, the viability at 48 h, 25 µM amounted to 96%.

Take `O=C1/C(=C/c2cccc(Cl)c2)Oc2cc(O)cc(O)c21`: the viability at 48 h, 25 µM was 86%.

Turning to `O=C1/C(=C/c2cccc(O)c2)Oc2ccc(O)cc21`, the viability at 48 h, 25 µM was 89%.

As for `O=C1Oc2ccc(O)cc2/C1=C/c1ccc(F)cc1`, the viability at 48 h, 25 µM was determined as 121%.

In the case of `COc1cccc(/C=C2\Oc3ccc(O)cc3C2=O)c1`, the viability at 48 h, 25 µM stood at 110%.

Consider `COc1cccc(/C=C2\Oc3cc(OC)cc(OC)c3C2=O)c1`, for which the viability at 48 h, 25 µM was determined as 103%.

For `COc1cc(OC)c2c(c1)O/C(=C\c1ccc(C(F)(F)F)cc1)C2=O`, the viability at 48 h, 25 µM stood at 93%.

Regarding `COc1ccccc1/C=C1\C(=O)Oc2ccc(O)cc21`, the viability at 48 h, 25 µM was determined as 110%.

As for `O=C1/C(=C/c2ccccc2Cl)Oc2ccc(O)cc21`, the viability at 48 h, 25 µM amounted to 94%.

On to `COc1ccccc1/C=C1\Oc2cc(O)cc(O)c2C1=O`, for which the viability at 48 h, 25 µM is 100%.

Regarding `COc1cc(OC)c2c(c1)O/C(=C\c1ccc(O)cc1)C2=O`, the viability at 48 h, 25 µM was found to be 89%.

In the case of `Cc1ccc(/C=C2\Oc3cc(O)ccc3C2=O)cc1`, the viability at 48 h, 25 µM was 100%.

In the case of `O=C1/C(=C/c2ccccc2)Oc2cc(O)ccc21`, the viability at 48 h, 25 µM is 110%.
